Compound activity from PubChem.
Sampled rows, rich in hits. Any-hit rate of the full collection: about 1.8%.
TLR9-MyD88 block: blocks human TLR9 binding to MyD88. Q9NR96+Q99836. CHO BLA complementation TLR9-MyD88, CCF4 FRET ratio. inhibition, % at 4.98 µM. actives 0.21% (n = 340,000);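 active = inhibition above the mean over all tested compounds plus 3 SD, cut at about 21% in these data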
TLR4-MyD88 BLA: TLR4-MyD88 interaction inhibition in cells. O00206+Q99836. HeLa CL3-4 TLR4/MyD88 BLA complementation, FRET ratio. inhibition, % at 8.4 µM. actives 0.18% (n = 200,000); in the data active = inhibition above about 25%
MC4R antag cAMP: antagonists of human melanocortin 4 receptor (MC4R) | P32245 | MC4R-expressing cells, MTII-stimulated cAMP, LANCE TR-FRET | inhibition, % at 6.5 µM | actives 0.48% (n = 360,000) | AID 540295;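 active = inhibition above its plate's cutoff, the mean of tested wells on that plate plus 3 SD, cut at about 29% in these data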
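Assay system: human MC4R-expressing U2OS cells; reagent: Melanotan II stimulation of cells; dosing: 6.5 µM single dose; timing: compound 30 min, challenge 1 h, detection 1 h; signal: TR-FRET cAMP assay; replicates: one well per compound, no replicates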
MC4R barr agon: activates human MC4R beta-arrestin recruitment. actives 0.98% (n = 360,000). U2OS MC4R beta-arrestin complementation, luminescence; percent of melanotan II response, DMSO zero. activation, % at 8.9 µM;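 active = activation above a per-plate cutoff, the mean activation of sample wells on that plate plus 3 SD, cut at about 8% in these data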
NOD2-RIPK2 inh: inhibitors of human NOD2-RIPK2 interaction; O43353; CHO BLA complementation NOD2-RIPK2, CCF4 ratio; inhibition, % at 4.98 µM; actives 0.38% (n = 360,000); in the data active = inhibition above about 21%
Target sequence (O43353 whole entry, looked up): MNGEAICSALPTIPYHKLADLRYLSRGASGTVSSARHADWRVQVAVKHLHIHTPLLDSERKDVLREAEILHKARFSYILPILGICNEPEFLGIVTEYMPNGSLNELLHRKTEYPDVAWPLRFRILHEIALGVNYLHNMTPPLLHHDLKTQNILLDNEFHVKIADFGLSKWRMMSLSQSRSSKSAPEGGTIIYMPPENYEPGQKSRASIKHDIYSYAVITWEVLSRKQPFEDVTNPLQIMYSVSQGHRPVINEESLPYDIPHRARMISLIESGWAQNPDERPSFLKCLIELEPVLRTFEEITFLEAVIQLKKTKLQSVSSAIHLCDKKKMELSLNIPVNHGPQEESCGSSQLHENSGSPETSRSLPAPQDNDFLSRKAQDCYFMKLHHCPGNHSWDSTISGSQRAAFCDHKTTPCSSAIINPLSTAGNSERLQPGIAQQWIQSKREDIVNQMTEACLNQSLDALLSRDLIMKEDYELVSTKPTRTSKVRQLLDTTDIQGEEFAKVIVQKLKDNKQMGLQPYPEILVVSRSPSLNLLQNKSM
MC4R barr ag: human MC4R beta-arrestin agonism confirmation; shares compounds with MC4R barr agon; U2OS MC4R beta-arrestin recruitment, luminescence; scaled DMSO 0%, Melanotan II 100%; activation, % at 8.9 µM; actives 31% (n = 2,400);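 active = mean activation across replicates above the hit cutoff set in the earlier primary screen, cut at about 8% in these data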
MOR DOR agonist: activates mu-delta opioid heterodimer, MC4R agonist counter-screen. AID 602194. activation, % at 9.2 µM. U2OS PathHunter beta-arrestin, beta-gal luminescence; percent of deltorphin B response, DMSO zero. shares compounds with MC4R barr agon. actives 5.8% (n = 2,400);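 active = mean activation across replicates exceeds the hit threshold derived in the earlier primary screen, cut at about 18% in these data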
Large screens that a line does not name were inactive (follow-up assays come after a bar, where shown).

CCCCNC(=S)N(C)/N=C/c1ccc(OCC(=O)Nc2c(C)cc(C)cc2C)c(OC)c1	MC4R barr agon 14 | MC4R barr ag 11 | MOR DOR agonist inactive
N=c1n(CC(=O)c2ccc(Br)s2)c2ccccc2n1Cc1ccccc1	MC4R barr agon 13.8 (no result: TLR4-MyD88 BLA) | MC4R barr ag 13.2 | MOR DOR agonist 18.1
Cc1nnc(SCC(=O)Nc2cc(C(N)=O)cc(C(N)=O)c2)n1-c1ccccc1	none (no result: TLR4-MyD88 BLA)
O=C(CSc1c(Cl)cccc1Cl)NC1CCCc2ccccc21 (centres undefined)	MC4R barr agon 31 | MC4R barr ag inactive | MOR DOR agonist inactive
Cn1cccc1CC(=O)NNC(=O)Nc1ccccc1F	none (no result: TLR4-MyD88 BLA)
CSc1ccccc1NC(=O)Nc1cccc(Cl)c1Cl	MC4R barr agon 16 | MC4R barr ag 9.2 | MOR DOR agonist inactive
O=C(c1cc(COc2cccc(C(F)(F)F)c2)on1)N1C[C@@H]2CCC[C@H]1C2	none (no result: TLR4-MyD88 BLA)
CCOc1ccccc1NC(=O)c1oc2ccccc2c1NC(=O)C1CC1	none (no result: TLR4-MyD88 BLA)
CCOc1ccc(Nc2nc(-c3cccnc3)cs2)cc1	MC4R barr agon 24.8 (no result: TLR4-MyD88 BLA) | MC4R barr ag inactive | MOR DOR agonist inactive
O=C(NCCc1ccccc1)c1nccc2ccccc12	none (no result: TLR4-MyD88 BLA)
O=C(Nc1nccs1)c1ccc(Cl)nc1	none (no result: TLR4-MyD88 BLA)
COc1cc(NC(=O)Nc2nc(C(N)C(C)C)cs2)cc(OC)c1OC (centres undefined)	none (no result: TLR9-MyD88 block, TLR4-MyD88 BLA)
COc1ccccc1CNC(=O)Nc1nc(C(N)Cc2ccc(Cl)cc2)cs1 (centres undefined)	MC4R barr agon 25 (no result: TLR9-MyD88 block, TLR4-MyD88 BLA) | MC4R barr ag 40 | MOR DOR agonist 23
CC(NC(C(=O)c1ccccc1)c1ccccc1)c1ccccc1 (centres undefined)	MC4R barr agon 11.8 (no result: TLR4-MyD88 BLA) | MC4R barr ag inactive | MOR DOR agonist inactive
CCn1c(SCC(=O)Nc2nccs2)nnc1-c1cc2cccc(OC)c2o1	none
CCN1CCN(CCNC(=O)c2ccc(/C=C3\Sc4ccccc4N(Cc4ccccc4F)C3=O)cc2)CC1	MC4R barr agon 12 | MC4R barr ag 17 | MOR DOR agonist inactive
COc1cc(NC(=O)Nc2nc(C(N)Cc3ccc(C(F)(F)F)cc3)cs2)cc(OC)c1OC (centres undefined)	MC4R barr agon 20 (no result: TLR9-MyD88 block, TLR4-MyD88 BLA) | MC4R barr ag 21 | MOR DOR agonist inactive
C/C(=N\NC(=O)NC1CCCCC1)c1ccco1	none
COc1ccc(-n2nc3c(c2NC(=O)c2ccccc2S(=O)(=O)C(F)F)CS(=O)(=O)C3)cc1	none (no result: TLR4-MyD88 BLA)
COc1ccc(C(=O)c2cn(-c3cccc(Br)c3)nc2C(C)=O)cc1	MC4R barr agon 15 (no result: TLR4-MyD88 BLA) | MC4R barr ag inactive | MOR DOR agonist inactive
C#CCOCCOCCOCCNc1nc(N2CCN(C(=O)CCCCCCCCCCNC(=O)Cn3cc(C[C@@H](C)O)nn3)CC2)nc(N2CCN(C(=O)CCCCCCCCCCNC(=O)[C@H](CCCCN)n3cc(CCCC(=O)O)nn3)CC2)n1	none (no result: TLR4-MyD88 BLA)
Cc1ccc(Sc2ncccc2C(N)=O)cc1	none (no result: TLR4-MyD88 BLA)
Cc1ccc(-c2nc3sc(C(N)=O)c(N)c3c3c2CCCC3)cc1	none
S=C(NCc1cccnc1)c1ccccc1	none (no result: TLR4-MyD88 BLA)
CC(C)(C)c1cc(-c2ccco2)c(C#N)c(SCC#N)n1	MC4R barr agon 19 | MC4R barr ag inactive | MOR DOR agonist inactive
O=C(NC12CC3CC(CC(C3)C1)C2)c1ccc([N+](=O)[O-])o1	none (no result: TLR4-MyD88 BLA)
COc1cccc(OCC(=O)NN=C2c3ccccc3-c3ccccc32)c1	MC4R barr agon 65 | MC4R barr ag inactive | MOR DOR agonist inactive
CC(=O)c1cccc(-c2cnc3c(NC=O)cc(-c4ccccc4)cn23)c1	MC4R barr agon 9.6 (no result: TLR9-MyD88 block, TLR4-MyD88 BLA) | MC4R barr ag 13 | MOR DOR agonist inactive
COc1cc(-c2ccc(N3C(c4ccsc4)=Cc4ccccc4C3CC(C)=O)cc2)cc(OC)c1OC (centres undefined)	none (no result: TLR9-MyD88 block, TLR4-MyD88 BLA, MC4R antag cAMP, MC4R barr agon)
COc1ccccc1NC(=O)c1oc2ccccc2c1NC(=O)C1CC1	MC4R barr agon 10 (no result: TLR4-MyD88 BLA) | MC4R barr ag inactive | MOR DOR agonist inactive
NC(c1ccccc1)c1csc(NC(=O)Nc2ccccc2Oc2ccccc2)n1 (centres undefined)	MC4R barr agon 23 (no result: TLR9-MyD88 block, TLR4-MyD88 BLA) | MC4R barr ag 35 | MOR DOR agonist inactive
O=C(C1CCCO1)N1CCN(S(=O)(=O)c2cc(C(F)(F)F)ccc2Cl)CC1 (centres undefined)	none (no result: TLR4-MyD88 BLA)
COc1cccc(C(=O)C(CCC#N)c2ccccc2)c1 (centres undefined)	none (no result: TLR4-MyD88 BLA)
Cc1cc(NC(=O)CSc2nnc(NCc3ccccc3)s2)no1	none (no result: TLR4-MyD88 BLA)
CCN(CC(=O)Nc1ccc(NC(C)=O)cc1)C(=O)CC1OC(=O)c2ccccc21 (centres undefined)	none (no result: TLR4-MyD88 BLA)
CCc1nnc(NC(=O)c2ccc(COc3ccc(C)cc3)o2)s1	none
NC(Cc1ccc(Cl)cc1)c1csc(Nc2ccc(-c3ccccc3)nn2)n1 (centres undefined)	MC4R barr agon 15 (no result: TLR9-MyD88 block, TLR4-MyD88 BLA) | MC4R barr ag 33 | MOR DOR agonist inactive
O=C(NCC1OCCc2ccccc21)c1cc(COc2ccc(F)cc2Cl)on1 (centres undefined)	MC4R barr agon 15 | MC4R barr ag inactive | MOR DOR agonist inactive
Cc1ccc2nc(N3CCN(C(=O)CCCC(=O)O)CC3)nc(-c3ccccc3)c2c1	none (no result: TLR4-MyD88 BLA)
CC1CCN(C(=O)CCc2nnc3ccc(N4CCC5(CC4)OCCO5)nn23)CC1	none (no result: TLR4-MyD88 BLA)
CC1C(=O)N(Cc2cn(CC3CCCCC3)nn2)CCS(=O)(=O)N1Cc1ccc(-c2cccc(CO)c2)cc1 (centres undefined)	none (no result: TLR4-MyD88 BLA)
COc1ccc(CNCCC(c2ccc(OC(C)C)cc2)c2ccccc2OC)cc1 (centres undefined)	MC4R barr agon 12 (no result: TLR4-MyD88 BLA) | MC4R barr ag 11 | MOR DOR agonist 25
COc1ccc(NC(=O)c2oc3ccccc3c2C)c(OC)c1	MC4R barr agon 14 | MC4R barr ag inactive | MOR DOR agonist inactive
O=C(CSc1ccccc1)Nc1ccc(C(=O)Nc2ccc(O)cc2)cc1	MC4R barr agon 28 | MC4R barr ag 15 | MOR DOR agonist inactive
CN(C)C(=O)c1cccc(-c2cnc3c(NC=O)cc(-c4ccccc4Cl)cn23)c1	MC4R barr agon 9.8 (no result: TLR9-MyD88 block, TLR4-MyD88 BLA) | MC4R barr ag 8.9 | MOR DOR agonist inactive
O=C(COc1ccc([N+](=O)[O-])cc1)Nc1ccc(N2CCN(C(=O)c3ccco3)CC2)cc1	none (no result: TLR4-MyD88 BLA)
O=C(CCN1C(=O)c2ccccc2C1=O)Nc1ccc(-c2cn3ccsc3n2)cc1	MC4R barr agon 12.8 | MC4R barr ag inactive | MOR DOR agonist inactive
CN(C)CCn1nnc2c(=O)oc3ccccc3c21	none
COc1ccc2oc(C(=O)OCC(=O)NCc3ccccc3OC)c(C)c2c1	MC4R barr agon 21 (no result: TLR4-MyD88 BLA) | MC4R barr ag inactive | MOR DOR agonist inactive
CCOc1ccc2oc(C(=O)Nc3ccc4c(c3)OCO4)c(C)c2c1	none (no result: TLR4-MyD88 BLA)
Cc1ccc2nsnc2c1NC(=O)c1sc2ccccc2c1Cl	MC4R barr agon 13 | MC4R barr ag inactive | MOR DOR agonist inactive
